Laboratory results reported in ChEMBL document CHEMBL1212759, “Antifungal activity of colistin against mucorales species in vitro and in a murine model of Rhizopus oryzae pulmonary infection” (Antimicrob Agents Chemother, 2010).

Tests used:
Type in all cases: functional, organism-based
Mucor circinelloides [1] = experiment: Antimicrobial activity against Mucor circinelloides isolate 4818 after 24 hrs in RMPI 1640 medium by broth microdilution method
Summary of the method: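 Colistin was serially diluted from 64 to 0.06 μg/ml in RPMI 1640 with glucamine and without bicarbonate. Fresh spores from 48–72 h YAG plates were added at 0.5 × 10^4 to 4 × 10^4 cells/ml. Plates were incubated 24 h at 37°C. MIC was read visually as the lowest concentration giving 100% growth inhibition.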

Rhizopus = experiment: Antimicrobial activity against Rhizopus sp. isolate 4523 after 24 hrs in RMPI 1640 medium by broth microdilution method
Summary of the method: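 Broth microdilution in RPMI 1640 with […], without bicarbonate. Colistin was serially diluted 64 to 0.06 μg/ml. Spores came from YAG plates grown 48–72 h at 37°C, were filtered and counted, and were inoculated at 0.5 × 10^4 to 4 × 10^4 cells/ml. Plates were incubated 24 h at 37°C. MIC was read visually as the lowest concentration giving 100% growth inhibition.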

Mucor circinelloides [2] = experiment: Antimicrobial activity against Mucor circinelloides isolate 4030 after 24 hrs in yeast nitrogen base complete medium by broth microdilution method
Summary of the method: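 Broth microdilution in YNB complete medium with colistin at 128 to 0.12 μg/ml. Freshly collected spores were inoculated at 0.5 × 10^4 to 4 × 10^4 cells/ml and incubated 24 h at 37°C. MIC was read visually as the lowest concentration with complete (100%) growth inhibition.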

MIC (Mucor circinelloides [1]): 32 µg/mL | MIC (Rhizopus): 16 µg/mL | MIC (Mucor circinelloides [2]): 128 µg/mL
Sequence: COLISTIN
MFC (Mucor circinelloides [1]): 32 µg/mL | MFC (Rhizopus): 64 µg/mL | MFC (Mucor circinelloides [2]): > 128 µg/mL
